# Data published in ChEMBL document CHEMBL4689842, “EUbOPEN Chemogenomics Library wave 1” (2021).
# System: HEK-293T
# Experiment: Multiplex assay against HEK293T;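 as to Population Tubulin-Different-Phenotype (%): share of the cells with healthy nuclei that show this phenotype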
# Assay type: toxicity, cell-based
# Details: human
# In short: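 Values for tubulin, mitochondrial-mass and membrane-permeability phenotypes are per cents of cells with healthy nuclei. These cells were identified by CellPathfinder machine-learning gating of live cells that had been stained at seeding with Hoechst33342, BioTracker Green Microtubule Cytoskeleton Dye, MitoTracker Red and Annexin V Alexa Fluor 680 and imaged on a CQ1 microscope at 37°C and 5% CO2 after compound addition. The gating first set Hoechst high-intensity objects apart from normal cells, then split normal cells into healthy, pyknosed or fragmented nuclei, and pyknosed cells into mitotic or apoptotic.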
# [1] = 12 h, 1 µM, compound concentration 1 uM, replicate 1
# [2] = 12 h, 1 µM, compound concentration 1 uM, replicate 2
# [3] = 12 h, 10 µM, compound concentration 10 uM, replicate 1
# [4] = 12 h, 10 µM, compound concentration 10 uM, replicate 2
# [5] = 24 h, 1 µM, compound concentration 1 uM, replicate 1
# [6] = 24 h, 1 µM, compound concentration 1 uM, replicate 2
# [7] = 24 h, 10 µM, compound concentration 10 uM, replicate 1
# [8] = 24 h, 10 µM, compound concentration 10 uM, replicate 2
# [9] = 48 h, 1 µM, compound concentration 1 uM, replicate 1
# [10] = 48 h, 1 µM, compound concentration 1 uM, replicate 2
# [11] = 48 h, 10 µM, compound concentration 10 uM, replicate 1
# [12] = 48 h, 10 µM, compound concentration 10 uM, replicate 2
smiles,measurement,setting,value
CCOc1cc(C(=O)N2CCC(N3CCN(C)CC3)CC2)ccc1Nc1ncc2c(n1)N(C1CCCC1)c1ccccc1C(=O)N2C,Population Apoptotic (%),[1],61%
same,Population Fragmented Nuclei (%),[1],16%
same,Population Hoechst High Intensity Objects (%),[1],18%
same,Population Membrane Permeable-Phenotype (%),[1],5%
same,Population Mitochondria Different-Phenotype (%),[1],93%
same,Population Mitotic Cells (%),[1],38%
same,Population Normal (%),[1],81%
same,Population Pyknosed Nuclei (%),[1],57%
same,Population Tubulin-Different-Phenotype (%),[1],81%
same,Total Cell Count,[1],371
same,Population Apoptotic (%),[2],60%
same,Population Fragmented Nuclei (%),[2],4%
same,Population Healthy Nuclei (%),[2],25%
same,Population Hoechst High Intensity Objects (%),[2],5%
same,Population Membrane Permeable-Phenotype (%),[2],9%
same,Population Mitochondria Different-Phenotype (%),[2],88%
same,Population Mitotic Cells (%),[2],39%
same,Population Normal (%),[2],94%
same,Population Pyknosed Nuclei (%),[2],70%
same,Population Tubulin-Different-Phenotype (%),[2],79%
same,Total Cell Count,[2],178
same,Population Apoptotic (%),[3],83%
same,Population Fragmented Nuclei (%),[3],8%
same,Population Healthy Nuclei (%),[3],12%
same,Population Hoechst High Intensity Objects (%),[3],15%
same,Population Mitochondria Different-Phenotype (%),[3],95%
same,Population Mitotic Cells (%),[3],16%
same,Population Normal (%),[3],84%
same,Population Pyknosed Nuclei (%),[3],79%
same,Population Tubulin-Different-Phenotype (%),[3],60%
same,Total Cell Count,[3],215
same,Population Apoptotic (%),[4],92%
same,Population Fragmented Nuclei (%),[4],5%
same,Population Healthy Nuclei (%),[4],6%
same,Population Hoechst High Intensity Objects (%),[4],7%
same,Population Membrane Permeable-Phenotype (%),[4],0%
same,Population Mitochondria Different-Phenotype (%),[4],100%
same,Population Mitotic Cells (%),[4],7%
same,Population Normal (%),[4],92%
same,Population Pyknosed Nuclei (%),[4],88%
same,Population Tubulin-Different-Phenotype (%),[4],16%
same,Total Cell Count,[4],216
same,Population Apoptotic (%),[5],63%
same,Population Fragmented Nuclei (%),[5],19%
same,Population Hoechst High Intensity Objects (%),[5],19%
same,Population Membrane Permeable-Phenotype (%),[5],3%
same,Population Mitochondria Different-Phenotype (%),[5],96%
same,Population Mitotic Cells (%),[5],36%
same,Population Normal (%),[5],80%
same,Population Pyknosed Nuclei (%),[5],54%
same,Population Tubulin-Different-Phenotype (%),[5],83%
same,Total Cell Count,[5],391
same,Population Apoptotic (%),[6],66%
same,Population Fragmented Nuclei (%),[6],4%
same,Population Healthy Nuclei (%),[6],26%
same,Population Hoechst High Intensity Objects (%),[6],3%
same,Population Membrane Permeable-Phenotype (%),[6],5%
same,Population Mitochondria Different-Phenotype (%),[6],92%
same,Population Mitotic Cells (%),[6],33%
same,Population Normal (%),[6],96%
same,Population Pyknosed Nuclei (%),[6],69%
same,Population Tubulin-Different-Phenotype (%),[6],75%
same,Total Cell Count,[6],204
same,Population Apoptotic (%),[7],91%
same,Population Fragmented Nuclei (%),[7],15%
same,Population Healthy Nuclei (%),[7],4%
same,Population Hoechst High Intensity Objects (%),[7],19%
same,Population Membrane Permeable-Phenotype (%),[7],0%
same,Population Mitochondria Different-Phenotype (%),[7],100%
same,Population Mitotic Cells (%),[7],8%
same,Population Normal (%),[7],80%
same,Population Pyknosed Nuclei (%),[7],80%
same,Population Tubulin-Different-Phenotype (%),[7],37%
same,Total Cell Count,[7],206
same,Population Apoptotic (%),[8],93%
same,Population Fragmented Nuclei (%),[8],6%
same,Population Healthy Nuclei (%),[8],18%
same,Population Hoechst High Intensity Objects (%),[8],11%
same,Population Mitochondria Different-Phenotype (%),[8],97%
same,Population Mitotic Cells (%),[8],6%
same,Population Normal (%),[8],88%
same,Population Pyknosed Nuclei (%),[8],74%
same,Population Tubulin-Different-Phenotype (%),[8],21%
same,Total Cell Count,[8],222
same,Population Apoptotic (%),[9],64%
same,Population Fragmented Nuclei (%),[9],22%
same,Population Healthy Nuclei (%),[9],31%
same,Population Hoechst High Intensity Objects (%),[9],20%
same,Population Mitochondria Different-Phenotype (%),[9],91%
same,Population Mitotic Cells (%),[9],35%
same,Population Normal (%),[9],79%
same,Population Pyknosed Nuclei (%),[9],46%
same,Population Tubulin-Different-Phenotype (%),[9],65%
same,Total Cell Count,[9],400
same,Population Apoptotic (%),[10],58%
same,Population Fragmented Nuclei (%),[10],8%
same,Population Healthy Nuclei (%),[10],48%
same,Population Hoechst High Intensity Objects (%),[10],5%
same,Population Membrane Permeable-Phenotype (%),[10],0%
same,Population Mitochondria Different-Phenotype (%),[10],72%
same,Population Mitotic Cells (%),[10],41%
same,Population Normal (%),[10],94%
same,Population Pyknosed Nuclei (%),[10],43%
same,Population Tubulin-Different-Phenotype (%),[10],63%
same,Total Cell Count,[10],239
same,Population Apoptotic (%),[11],90%
same,Population Fragmented Nuclei (%),[11],23%
same,Population Healthy Nuclei (%),[11],2%
same,Population Hoechst High Intensity Objects (%),[11],20%
same,Population Membrane Permeable-Phenotype (%),[11],0%
same,Population Mitotic Cells (%),[11],9%
same,Population Normal (%),[11],79%
same,Population Pyknosed Nuclei (%),[11],74%
same,Population Tubulin-Different-Phenotype (%),[11],75%
same,Total Cell Count,[11],233
same,Population Apoptotic (%),[12],98%
same,Population Fragmented Nuclei (%),[12],13%
same,Population Healthy Nuclei (%),[12],11%
same,Population Hoechst High Intensity Objects (%),[12],10%
same,Population Membrane Permeable-Phenotype (%),[12],5%
same,Population Mitochondria Different-Phenotype (%),[12],100%
same,Population Mitotic Cells (%),[12],1%
same,Population Normal (%),[12],90%
same,Population Pyknosed Nuclei (%),[12],75%
same,Population Tubulin-Different-Phenotype (%),[12],50%
same,Total Cell Count,[12],200
